In brackets after ≈: the same amount, converted by molar mass.
Tests used:
[1] = tested on: Human alphaherpesvirus 3; test: Antiviral activity against TK+ VZV OKA in human embryonic lung cells; type: functional, organism-based; details: Human alphaherpesvirus 3, OKA
[2] = tested on: Cytomegalovirus; test: Antiviral activity against Cytomegalovirus Davis in human embryonic lung cells; type: functional, organism-based; details: Human betaherpesvirus 5, Davis
Method in brief: (§1)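 Human embryonic lung cell cultures were infected with cytomegalovirus, and the effect on viral plaque formation was scored. EC50 is the concentration, in µg/mL, that reduced virus plaque formation by 50%.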

[3] = tested on: HEL; test: Cytotoxicity as determined by alteration in the cell morphology of HEL cells; type: functional; details: Homo sapiens
Method in brief: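 Human embryonic lung cells were examined by microscope for changes in morphology. MCC is the minimum concentration, in µg/mL, that caused a microscopically detectable alteration of cell morphology.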

[4] = tested on: Human alphaherpesvirus 3; test: Antiviral activity against TK- VZV 07/10 in human embryonic lung cells; type: functional, organism-based; details: Human alphaherpesvirus 3, 07/10, lung
[5] = tested on: Cytomegalovirus; test: Antiviral activity against Cytomegalovirus AD169 in human embryonic lung cells; type: functional, organism-based; details: Human betaherpesvirus 5, AD169, lung; method in brief: as §1
[6] = tested on: HEL; test: Cytotoxicity against HEL cells; type: functional; details: Homo sapiens
Method in brief: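 Cytotoxicity was measured in human embryonic lung cells as inhibition of cell growth. CC50 is the concentration, in µg/mL, that reduced cell growth by 50%.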

[7] = target: Adenosylhomocysteinase (Homo sapiens, UniProt P23526); test: Inhibitory activity against AdoHcy Hydrolase
Method in brief: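 Purified recombinant placental AdoHcy hydrolase was preincubated with inhibitor at several concentrations in assay buffer at 37 °C. Remaining activity was measured in the synthetic direction. Ki and kinact came from the Kitz–Wilson method. […] Irreversibility was checked by 24 h dialysis.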

Adenosylhomocysteinase, sequence (P23526 whole entry): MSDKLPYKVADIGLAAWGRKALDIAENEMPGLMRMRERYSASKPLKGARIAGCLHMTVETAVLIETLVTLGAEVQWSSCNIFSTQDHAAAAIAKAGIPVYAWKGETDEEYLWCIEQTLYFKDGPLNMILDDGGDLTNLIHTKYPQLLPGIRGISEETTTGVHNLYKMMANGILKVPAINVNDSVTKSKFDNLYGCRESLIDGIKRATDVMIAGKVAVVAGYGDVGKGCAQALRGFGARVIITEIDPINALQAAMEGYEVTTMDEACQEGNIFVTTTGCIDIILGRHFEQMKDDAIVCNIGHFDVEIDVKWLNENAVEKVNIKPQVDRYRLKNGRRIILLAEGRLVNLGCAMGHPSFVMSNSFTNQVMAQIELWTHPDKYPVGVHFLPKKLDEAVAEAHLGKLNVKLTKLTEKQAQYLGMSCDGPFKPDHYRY

N#C/C=C\[C@H]1O[C@@H](n2cnc3c(N)ncnc32)[C@H](O)[C@@H]1O
EC50 [1]: > 20 µg/mL
EC50 [2]: > 20 µg/mL
MCC [3]: 100 µg/mL
EC50 [4]: > 20 µg/mL
EC50 [5]: > 20 µg/mL
CC50 [6]: > 20 µg/mL

N#C/C=C/[C@H]1O[C@@H](n2cnc3c(N)ncnc32)[C@H](O)[C@@H]1O
EC50 [1]: > 20 µg/mL
EC50 [2]: > 20 µg/mL
MCC [3]: ≥ 20 µg/mL
EC50 [4]: > 20 µg/mL
EC50 [5]: > 20 µg/mL
CC50 [6]: 11 µg/mL (≈ 38.2 µM)

N#C/C(Cl)=C\[C@H]1O[C@@H](n2cnc3c(N)ncnc32)[C@H](O)[C@@H]1O
EC50 [1]: 11 µg/mL (≈ 34.1 µM)
EC50 [2]: > 20 µg/mL
MCC [3]: 100 µg/mL
EC50 [4]: 17 µg/mL (≈ 52.7 µM)
Ki [7]: 17 µM
EC50 [5]: > 20 µg/mL
CC50 [6]: 1.2 µg/mL (≈ 3.72 µM)

Nc1nc2c(ncn2COCCO)c(=O)[nH]1 [ACYCLOVIR]
MCC [3]: > 400 µg/mL
CC50 [6]: 118 µg/mL (≈ 524 µM)

O=c1[nH]c(=O)n([C@H]2C[C@H](O)[C@@H](CO)O2)cc1/C=C/Br [BRIVUDINE]
EC50 [1]: 0.0051 µg/mL (≈ 0.0153 µM)
MCC [3]: > 400 µg/mL
EC50 [4]: 149 µg/mL (≈ 447 µM)
CC50 [6]: > 200 µg/mL

Nc1ccn(C[C@@H](CO)OCP(=O)(O)O)c(=O)n1.O.O [CIDOFOVIR]
EC50 [2]: 0.64 µg/mL
MCC [3]: ≥ 400 µg/mL
EC50 [5]: 0.49 µg/mL
CC50 [6]: 23 µg/mL

Nc1nc2c(ncn2COC(CO)CO)c(=O)[nH]1 [GANCICLOVIR]
EC50 [2]: 3.2 µg/mL (≈ 12.5 µM)
MCC [3]: ≥ 400 µg/mL
EC50 [5]: 3.2 µg/mL (≈ 12.5 µM)
CC50 [6]: 34 µg/mL (≈ 133 µM)
